Experimental data: article PMC5816979 (Biochemistry, 2017)

Columns and labels:
Type in all cases: binding
[1] = biological target: T1, P450cam (cytochrome P450cam), WT (Pseudomonas putida, UniProt P00183, C335A/Y97F); experiment: visible spectrophotometric titration
T1 sequence (P00183 2-415 Y97F/C335A): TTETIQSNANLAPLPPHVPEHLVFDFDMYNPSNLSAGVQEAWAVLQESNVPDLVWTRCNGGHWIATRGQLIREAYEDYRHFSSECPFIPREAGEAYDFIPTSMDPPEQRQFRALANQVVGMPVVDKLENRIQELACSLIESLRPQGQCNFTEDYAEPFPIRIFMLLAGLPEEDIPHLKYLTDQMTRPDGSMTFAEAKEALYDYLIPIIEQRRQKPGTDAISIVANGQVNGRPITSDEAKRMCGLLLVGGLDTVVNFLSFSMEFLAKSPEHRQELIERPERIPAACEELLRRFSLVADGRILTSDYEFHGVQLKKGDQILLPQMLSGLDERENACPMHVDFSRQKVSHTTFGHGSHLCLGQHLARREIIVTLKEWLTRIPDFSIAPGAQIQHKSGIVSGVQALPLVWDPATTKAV

[2] = biological target: T2, P450cam (cytochrome P450cam), WT (Pseudomonas putida, UniProt P00183, C335A); experiment: visible spectrophotometric titration
T2 sequence (P00183 2-415 C335A): T1 sequence (P00183 2-415 Y97F/C335A)

[3] = biological target: T2, P450cam (cytochrome P450cam), WT; experiment: constant-volume visible difference spectrophotometric titration
How it was run: (§1)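 Substrate-bound protein solution was exchanged into substrate-free solution at the same protein concentration, and visible difference spectra were recorded. KD was obtained by fitting to a single-site binding model. This method applied to the camphor-analogue test compounds.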

[4] = biological target: T1, P450cam (cytochrome P450cam), WT; experiment: as above
How it was run: as §1

Q: Which Kd [1] does the source give for `CC1(C)[C@@H]2CC[C@@]1(C)C(=O)C2` [d-camphor] here?
A: 3.5 ± 0.6 µM

Q: And the Kd [2]?
A: 1.8 ± 0.8 µM

Q: Which results are given for `CC12CCC(CC1)C2(C)C` [camphane]?
A: Kd [3]: 18.7 ± 2.5 µM; Kd [4]: 10.7 ± 3.3 µM

Q: `CC1(C)C2CCC1(C)C(O)C2` (racemic) [isoborneol] was tested. Which Kd [3] did it give?
A: 10.9 ± 3.4 µM

Q: What about the Kd [4] of the same molecule?
A: 1.2 ± 0.3 µM
